In publication PMC3144539 (British Journal of Pharmacology, 2011):

Columns and labels:
[1] = paediatric phase I study, neuroblastoma patients; ref Villablanca et al., 2006; cited from earlier work
[2] = molecular target: human CYP3A4 (Homo sapiens, UniProt P08684); assay: Formation of 4-oxo-4-HPR from 4-HPR in human CYP3A4 isoenzyme microsomes; type: in vitro ADME; conditions: 4-HPR 10 µM, NADPH generating system
[3] = Plasma levels in nu/nu mice given 4-HPR/LXS with or without ketoconazole; type: in vivo, athymic nude (nu/nu) mice
In short: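 Athymic nude mice, 5–6 weeks old, were gavaged with test compound in lipid-matrix powder slurried in sterile water, 180 mg·kg−1 per day in two divided doses, alone or with ketoconazole at increasing doses. Killed 4 h after the ninth dose. Plasma from isoflurane cardiac-puncture blood, collected in the dark, was analysed by HPLC. Three mice per condition; mean ± SD.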

[4] = Plasma levels in neuroblastoma patients given 4-HPR/LXS oral powder; type: in vivo; conditions: human, 595 mg/m2 per day
In short: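 Three relapsed/refractory neuroblastoma patients received oral lipid-matrix powder, 595 mg·m−2 per day given twice daily 12 h apart. On day 6 of cycle 1, venous blood was drawn just before the morning dose and every 2 h to 8 h. Samples went into foil-wrapped heparinized tubes, were centrifuged immediately, stored at −80°C and handled in the dark. Plasma was assayed by HPLC.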

[5] = system: human cancer cell lines; conditions: variety of human cancer cell lines in vitro; ref Delia et al., 1993; Mariotti et al., 1994; Kalemkerian et al., 1995; Oridate et al., 1996; O'Donnell et al., 2002; cited from earlier work
[6] = Plasma levels in NOD/SCID mice given 4-HPR/LXS with or without ketoconazole; type: in vivo
In short: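 NOD/SCID mice, 5–6 weeks old, were gavaged with 180 mg·kg−1 per day test compound (lipid-matrix powder slurried in water, two divided doses), alone or with ketoconazole. The dose-ranging arm was sampled 4 h after the ninth dose, the 25 mg·kg−1 arm 4 h after the fifth dose. Light-protected cardiac-puncture plasma was analysed by HPLC. Cohorts of three; mean ± SD.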

[7] = beagle dogs, single 10 mg/kg dose of the capsules; ref Liu et al., 2007; cited from earlier work
[8] = 4-HPR and 4-MPR metabolism kinetics in pooled mouse liver microsomes; type: in vitro ADME; conditions: pH 7.4
In short: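 Pooled mouse liver microsomes at 0.5 mg protein·mL−1 with NADPH-generating solutions in 0.1 M potassium phosphate, pH 7.4, preincubated 20 min at 37°C. Substrate added at a range of concentrations and shaken 60 min at 37°C. Stopped with ice-cold acetonitrile plus internal standard, centrifuged, and supernatant analysed by reverse-phase HPLC. Michaelis–Menten constants for product formation derived.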

[9] = system: 4-oxo-4-HPR formation in pooled mouse liver microsomes (MLM); assay: Effect of CYP enzyme inhibitors on 4-oxo-4-HPR formation from 4-HPR in MLM; type: in vitro ADME; conditions: inhibitor 10 µM, 4-HPR 25 µM, 60 min
In short: (§1)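 Pooled liver microsomes (0.5 mg protein·mL−1) were preincubated 20 min at 37°C, pH 7.4 phosphate buffer, with the NADPH-generating system and a CYP2C8, 2C9 or 3A4 inhibitor or no inhibitor. Then 25 µM substrate was added for 60 min at 37°C. Acetonitrile/internal-standard quench, centrifugation, and HPLC quantitation of 4-oxo product followed. Performed in triplicate.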

[10] = system: CYP3A4; conditions: inhibits other CYP isoforms at higher concentrations; ref Jia and Liu, 2007; cited from earlier work
[11] = system: 4-oxo-4-HPR formation in pooled human liver microsomes (HLM); assay: Effect of CYP enzyme inhibitors on 4-oxo-4-HPR formation from 4-HPR in HLM; type: in vitro ADME; conditions: inhibitor 10 µM, 4-HPR 25 µM, 60 min
In short: as §1

human CYP3A4, sequence (P08684 whole entry): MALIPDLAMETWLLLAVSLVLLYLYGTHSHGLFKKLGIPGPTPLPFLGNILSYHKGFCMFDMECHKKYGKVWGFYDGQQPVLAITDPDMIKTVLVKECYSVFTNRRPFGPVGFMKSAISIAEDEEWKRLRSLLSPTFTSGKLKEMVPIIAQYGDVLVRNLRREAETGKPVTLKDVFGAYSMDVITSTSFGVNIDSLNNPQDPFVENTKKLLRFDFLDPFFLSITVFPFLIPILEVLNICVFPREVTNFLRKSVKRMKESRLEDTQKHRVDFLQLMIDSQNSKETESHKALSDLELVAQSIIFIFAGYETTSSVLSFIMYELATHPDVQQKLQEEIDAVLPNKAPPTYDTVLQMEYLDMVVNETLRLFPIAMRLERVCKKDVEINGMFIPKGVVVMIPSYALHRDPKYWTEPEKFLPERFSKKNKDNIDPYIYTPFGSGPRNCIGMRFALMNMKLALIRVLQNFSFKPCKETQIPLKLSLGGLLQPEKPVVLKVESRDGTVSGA

| Reduction of 4-oxo-4-HPR formation from 4-HPR alone [9] [%] | Reduction of 4-oxo-4-HPR formation from 4-HPR alone [11] [%] | Compound | Maximum tolerated dose [1] [mg·m^−2 per day] | 4-oxo-4-HPR concentrations formed from 4-HPR [2] | concentration at 4 h ([3]; athymic nude (nu/nu), mouse, plasma, oral, 180 mg/kg per day) [µM] | Increase of plasma level over control (4-HPR without ketoconazole) ([3]; nu/nu mice, + ketoconazole 75 mg/kg, P < 0.01) [fold] | concentration at 0 h [4] [µM] | concentration at 2 h [4] [µM] | concentration at 4 h [4] [µM] | concentration at 6 h [4] [µM] | concentration at 8 h [4] [µM] | Concentrations exhibiting cytotoxic activity [5] [µM] | Increase of plasma level over control (4-HPR without ketoconazole) ([6]; + ketoconazole 18.75 mg/kg, P < 0.01) [fold] | Increase of plasma level over control (4-HPR without ketoconazole) ([6]; + ketoconazole 25 mg/kg, 4 h after fifth dose, Fig 4C) | Oral bioavailability [7] | Km at 60 min [8] [µM] | Concentrations at which specific for CYP3A4 [10] |
| --- | --- | --- | --- | --- | --- | --- | --- | --- | --- | --- | --- | --- | --- | --- | --- | --- | --- |
|  |  | CC1=C(/C=C/C(C)=C/C=C/C(C)=C/C(=O)Nc2ccc(O)cc2)C(C)(C)CCC1 [4-HPR, N-(4-hydroxyphenyl)retinamide] | 2450 | increased in a time-dependent manner | 14.5 | 2.2 | 7.04 ± 4.75 | 9.69 ± 7.3 | 12.8 | 13.1 ± 8.5 | 8.55 ± 6.42 | 1 to 10 | 3.4 | twofold | approximately 16% | 25.8 |  |
| 96.5 | 33.7 | CC(=O)N1CCN(c2ccc(OCC3COC(Cn4ccnc4)(c4ccc(Cl)cc4Cl)O3)cc2)CC1 (stereo not drawn) [ketoconazole] |  |  |  |  |  |  |  |  |  |  |  |  |  |  | up to 1 µM |
| 40.9 |  | OC(Cn1cncn1)(Cn1cncn1)c1ccc(F)cc1F [fluconazole] |  |  |  |  |  |  |  |  |  |  |  |  |  |  |  |
